Assay results from different studies.
Compare with care: the assays were run in different laboratories.
Target: Homeodomain-interacting protein kinase 4 (HIPK4, Homo sapiens, UniProt Q8NE63)
One construct used (Q8NE63 1-616): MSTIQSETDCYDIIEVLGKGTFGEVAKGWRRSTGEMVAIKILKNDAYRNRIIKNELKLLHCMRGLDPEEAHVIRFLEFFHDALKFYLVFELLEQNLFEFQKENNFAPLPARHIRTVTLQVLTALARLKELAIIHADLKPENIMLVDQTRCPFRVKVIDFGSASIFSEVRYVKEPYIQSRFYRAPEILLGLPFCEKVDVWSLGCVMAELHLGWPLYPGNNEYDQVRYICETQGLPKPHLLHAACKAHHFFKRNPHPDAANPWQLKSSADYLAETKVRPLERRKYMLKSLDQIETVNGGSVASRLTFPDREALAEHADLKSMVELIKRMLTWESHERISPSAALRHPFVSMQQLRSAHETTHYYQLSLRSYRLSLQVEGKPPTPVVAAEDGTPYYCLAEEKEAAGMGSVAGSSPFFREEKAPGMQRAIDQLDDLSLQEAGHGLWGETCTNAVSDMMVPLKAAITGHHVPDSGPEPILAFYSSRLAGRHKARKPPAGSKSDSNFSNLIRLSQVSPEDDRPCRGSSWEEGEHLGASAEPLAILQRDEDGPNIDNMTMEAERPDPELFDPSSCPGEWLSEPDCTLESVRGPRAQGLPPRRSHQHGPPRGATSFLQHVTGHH

| SMILES | test | setting | endpoint | result |
| --- | --- | --- | --- | --- |
| C[C@H]1CC[C@H](n2c3cnccc3c3cnc(Nc4ccc5c(n4)CCN(C(=O)CO)C5)nc32)CC1 | binding, competition with immobilised ligand | 1 µM | remaining binding | 56% |
| CO[C@@H]1[C@H](N(C)C(=O)c2ccccc2)C[C@H]2O[C@]1(C)n1c3ccccc3c3c4c(c5c6ccccc6n2c5c31)C(=O)NC4 | enzyme activity, inhibitor | 1 µM | inhibition | 23% |
| CCCCC(=O)Nc1ccc(-c2ccc3ncn(CCC)c(=O)c3c2)cn1 | binding, competition with immobilised ligand | 0.5 µM | remaining binding | 66% |
| CC#CC(=O)N1CCC[C@H]1c1nc(-c2ccc(C(=O)Nc3ccccn3)cc2)c2c(N)nccn12 | enzyme activity, inhibitor | 1 µM | inhibition | 0% |
| C1=C/COCc2cc(ccc2OCCN2CCCC2)Nc2nccc(n2)-c2cccc(c2)COC/1 | binding | 0.1 µM | remaining binding | 2.3% |
| C#Cc1cc(-c2cc(Nc3nc(N[C@@H](C)c4ccc(F)cn4)ncc3Cl)n[nH]2)ccc1C=O | enzyme activity, inhibitor | 0.2 µM | inhibition | 4.92% |
| CC(C)S(=O)(=O)c1ccc2nccc(Nc3ccc4sc(C5CCCC5)nc4c3)c2c1 | enzyme activity, inhibitor | 1 µM | activity vs control | 98% |
| CN1CCN(C(=O)c2ccc(NC(=O)Nc3ccc(N(C)c4ccnc(Nc5ccc(CS(C)(=O)=O)cc5)n4)cc3)cc2)CC1 | binding, competition with immobilised ligand | 1 µM | remaining binding | 74% |
